Experimental data as given in ChEMBL document CHEMBL3585329, “Cafestol-Type Diterpenoids from the Twigs of Tricalysia fruticosa with Potential Anti-inflammatory Activity” (J Nat Prod, 2015).
pIC50: −log10 of the molar value. The source made the active and inactive calls. The calls are words filed in the database; no cut-off is given here.

What was measured:
[1] = Cytotoxicity against mouse RAW264.7 cells assessed as cell survival up to 100 uM; type: cell-based; settings: read-out: Survival
In short: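 RAW 264.7 macrophages were grown with 3.0 mM glutamine, penicillin and streptomycin (100 U/mL each), and 10% heat-inactivated FBS at 37 °C in humidified 5% CO2. Cell survival was examined after exposure to each isolate at concentrations up to 100 μM.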

RAW264.7 [2] = assay: Inhibition of LPS-induced NO release in mouse RAW264.7 cells after 24 hrs by Griess reaction; type: functional, cell-based; settings: RAW264.7, 24 h
In short: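 RAW 264.7 cells (10% heat-inactivated FBS, 3.0 mM glutamine, 37 °C, 5% CO2) seeded at 2 × 10^4 cells/mL. DMSO-solubilized compounds added 1 h before LPS. Supernatant nitrite measured by Griess reagent (0.1% naphthylethylene diamine, 1.0% sulfanilamide in 2.5% phosphoric acid), 10 min at room temperature, A550. NO quantified against a sodium nitrite standard curve. Positive control: N-monomethyl-L-arginine.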

RAW264.7 [3] = assay: Suppression of LPS-induced iNOS protein expression in mouse RAW264.7 cells by Western blotting analysis; type: functional, cell-based
In short: (§1)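 Macrophages seeded at 1 × 10^6 cells/well, pretreated 1 h with 2.5, 5.0 or 10.0 μM test agent (DMSO), then stimulated with LPS 1 μg/mL. Dexamethasone 1.0 μM served as positive control. Lysis in ice-cold RIPA with 0.1% PMSF, 12000g for 20 min. SDS-PAGE, PVDF transfer, 5% skim-milk block, primary antibody overnight at 4 °C, HRP secondary (1:12 000) 1.5 h at RT, ECL detection. Means ± SD.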

RAW264.7 [4] = assay: Suppression of LPS-induced IL6 protein expression in mouse RAW264.7 cells by ELISA; type: functional, cell-based
In short: (§2)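 RAW 264.7 cells seeded at 4 × 10^5 cells/well and exposed to LPS with or without 2.5, 5.0 or 10.0 μM test agent (DMSO stock diluted in DMEM, added 1 h before LPS) for 18 h. Cytokine in cell-free supernatant measured by mouse ELISA kit per manufacturer's protocol. Means ± SD.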

RAW264.7 [5] = assay: Suppression of LPS-induced TNFalpha protein expression in mouse RAW264.7 cells by ELISA; type: functional, cell-based; in short: as §2
[6] = target: Transcription factor p65 (Mus musculus) (UniProt Q04207); assay: Inhibition of NFkappaBp65 activation in LPS-induced mouse RAW264.7 cells at 2.5 to 10 uM by Western blotting analysis; type: cell-based; in short: as §1
Chain of Transcription factor p65 (Mus musculus) (Q04207 whole entry): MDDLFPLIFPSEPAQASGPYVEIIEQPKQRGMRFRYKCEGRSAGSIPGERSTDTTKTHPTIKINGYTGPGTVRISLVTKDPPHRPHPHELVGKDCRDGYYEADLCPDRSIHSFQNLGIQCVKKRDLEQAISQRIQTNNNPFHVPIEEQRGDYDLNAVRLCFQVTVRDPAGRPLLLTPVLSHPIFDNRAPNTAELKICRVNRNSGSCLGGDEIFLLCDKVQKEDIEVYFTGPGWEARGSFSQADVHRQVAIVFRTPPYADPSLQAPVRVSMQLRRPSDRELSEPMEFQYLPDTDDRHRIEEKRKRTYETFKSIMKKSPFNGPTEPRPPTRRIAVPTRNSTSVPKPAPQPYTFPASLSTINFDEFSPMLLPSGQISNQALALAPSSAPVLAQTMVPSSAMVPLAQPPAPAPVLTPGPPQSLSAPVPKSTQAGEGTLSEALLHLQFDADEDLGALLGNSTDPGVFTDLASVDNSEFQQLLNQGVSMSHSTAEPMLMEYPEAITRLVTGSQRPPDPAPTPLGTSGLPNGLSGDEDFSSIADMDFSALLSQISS

RAW264.7 [7] = assay: Inhibition of LPS-stimulated ERK phosphorylation in mouse RAW264.7 cells by Western blotting analysis; type: cell-based; in short: as §1
RAW264.7 [8] = assay: Inhibition of LPS-stimulated JNK phosphorylation in mouse RAW264.7 cells by Western blotting analysis; type: cell-based; in short: as §1
[9] = target: MAP kinase p38 (Mus musculus) (UniProt P47811+O08911+Q9WUI1+Q9Z1B7); assay: Inhibition of LPS-stimulated p38 phosphorylation in mouse RAW264.7 cells by Western blotting analysis; type: cell-based; in short: as §1
[10] = target: NF-kappa-B inhibitor alpha (Mus musculus) (UniProt Q9Z1E3); assay: Inhibition of IkappaB alpha phosphorylation in LPS-induced mouse RAW264.7 cells by Western blotting analysis
Chain of NF-kappa-B inhibitor alpha (Mus musculus) (Q9Z1E3 whole entry, looked up): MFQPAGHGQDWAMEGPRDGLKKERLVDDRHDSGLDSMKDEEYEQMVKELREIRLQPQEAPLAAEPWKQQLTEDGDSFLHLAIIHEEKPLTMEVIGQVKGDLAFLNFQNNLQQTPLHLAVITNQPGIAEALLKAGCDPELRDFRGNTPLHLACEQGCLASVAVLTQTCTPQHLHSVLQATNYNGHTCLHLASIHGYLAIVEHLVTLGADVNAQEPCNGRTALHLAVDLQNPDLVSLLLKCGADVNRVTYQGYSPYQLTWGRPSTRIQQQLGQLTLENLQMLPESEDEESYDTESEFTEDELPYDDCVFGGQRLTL

Row | SMILES | viability [1] [%] | pIC50 (RAW264.7 [2]) | further results
1 | C[C@@]12[C@H](O)C=C3OC(=O)C=C3[C@H]1CC[C@@]13C[C@@H](CC[C@H]12)[C@@](O)(CO)C3 | > 90 | < 4.00 | 
2 | C[C@@]12CC(=O)c3occc3[C@H]1CC[C@]13C[C@](O)(CO)[C@@](O)(CC[C@H]12)C3 | > 90 | < 4.00 | 
3 | CCOC(=O)/C=C1\C(=O)C=C[C@]2(C)[C@@H]1CC[C@]13C[C@](O)(CO)[C@@](O)(CC[C@H]12)C3 | > 90 | 5.18 | inhibition (RAW264.7 [3]): Dose-dependent effect; inhibition (RAW264.7 [4]): Dose-dependent effect; inhibition (RAW264.7 [5]): Dose-dependent effect; inhibition [6]: Active; inhibition (RAW264.7 [7]): Active; inhibition (RAW264.7 [8]): Active; inhibition [9]: Active; inhibition [10]: Active
4 | C[C@@]12C=CC(=O)C[C@H]1CC[C@]13C[C@](O)(CO)[C@@](O)(CC[C@H]12)C3 | > 90 | 4.57 | 
5 | C[C@@]12CC[C@@]3(O)OC(=O)C=C3[C@H]1CC[C@@]13C[C@H](CC[C@H]12)[C@@](O)(CO)C3 | > 90 | < 4.00 | 
6 | C[C@@]12CC=C3OC(=O)C=C3[C@H]1CC[C@@]13C[C@@H](CC[C@@H]21)[C@@](O)(CO)[C@@H]3O | > 90 | < 4.00 | 
7 | CNC(=N)NCCC[C@H](N)C(=O)O [TILARGININE] |  | 4.39 | 
8 | C[C@@]12CC[C@H]3OC(=O)C=C3[C@H]1CC[C@@]13C[C@H](CC[C@]12O)[C@@](O)(CO)C3 | > 90 | < 4.00 | 
9 | CO[C@@H]1C[C@@]2(CC[C@@]3(C)[C@@H]4CC[C@@H]5C[C@@]4(CC[C@H]23)C[C@]5(O)CO)C(=O)O1 | > 90 | < 4.00 | 
10 | C[C@@]12CC[C@@]3(O)OC(=O)C=C3[C@H]1CC[C@@]13C[C@H](CC[C@@H]21)[C@@](O)(CO)[C@@H]3O | > 90 | < 4.00 | 
11 | C[C@@]12CC=C3OC(=O)C=C3[C@H]1CC[C@@]13C[C@@H](CC[C@H]12)[C@@](O)(CO)C3 | > 90 | < 4.00 | 
12 | C[C@@]12CC[C@H]3OC(=O)C=C3[C@H]1CC[C@@]13C[C@@H](CC[C@H]12)[C@@](O)(CO)C3 | > 90 | < 4.00 | 
13 | CC(=O)OC[C@]1(O)[C@@H]2CC[C@H]3[C@]4(C)CC[C@@]5(O)OC(=O)C=C5[C@H]4CC[C@]3(C2)[C@H]1O | > 90 | < 4.00 | 
14 | C[C@@]12CC[C@@]3(O)OC(=O)C=C3[C@H]1CC[C@]13C[C@](O)(CO)[C@@](O)(CC[C@H]12)C3 | > 90 | < 4.00 | 
